Results published in the M2OR odorant receptor database.
Changes are numbered by the printed parent chain.

Key:
Details in all cases: stereoisomer not certain
[1] = molecular target: T1, OR4S2 (Homo sapiens) (UniProt Q8NH73)
T1 sequence (whole entry): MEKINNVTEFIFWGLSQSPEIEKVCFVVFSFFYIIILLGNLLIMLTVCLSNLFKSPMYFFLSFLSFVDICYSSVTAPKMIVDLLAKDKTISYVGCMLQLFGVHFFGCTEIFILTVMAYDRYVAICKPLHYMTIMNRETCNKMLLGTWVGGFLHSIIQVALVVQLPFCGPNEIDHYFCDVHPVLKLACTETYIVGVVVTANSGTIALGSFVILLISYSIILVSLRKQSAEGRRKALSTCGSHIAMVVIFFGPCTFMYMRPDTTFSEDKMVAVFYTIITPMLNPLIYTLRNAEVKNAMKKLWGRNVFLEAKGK
Method in brief: (§1)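 Transient luciferase assays in mammalian cell lines were common, though methods varied by source. The values come from published papers and their supplementary material, with extra details from the original authors when needed. Responsive refers to a measured signal the original authors judged statistically different from baseline, and non-responsive (inactive) to the remainder.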

[2] = molecular target: T2, OR4X1 (Homo sapiens) (UniProt Q8NH49)
T2 sequence (whole entry): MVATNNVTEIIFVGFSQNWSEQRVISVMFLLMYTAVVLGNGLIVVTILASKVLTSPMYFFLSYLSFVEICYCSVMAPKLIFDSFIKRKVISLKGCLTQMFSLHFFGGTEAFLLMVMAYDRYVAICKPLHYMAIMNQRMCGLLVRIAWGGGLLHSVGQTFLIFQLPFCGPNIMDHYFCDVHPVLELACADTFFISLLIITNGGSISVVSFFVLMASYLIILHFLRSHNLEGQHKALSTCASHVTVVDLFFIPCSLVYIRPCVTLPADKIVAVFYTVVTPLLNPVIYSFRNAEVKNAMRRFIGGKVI
Method in brief: as §1

[3] = molecular target: T3, OR4X2 (Homo sapiens) (UniProt Q8NGF9)
T3 sequence (whole entry): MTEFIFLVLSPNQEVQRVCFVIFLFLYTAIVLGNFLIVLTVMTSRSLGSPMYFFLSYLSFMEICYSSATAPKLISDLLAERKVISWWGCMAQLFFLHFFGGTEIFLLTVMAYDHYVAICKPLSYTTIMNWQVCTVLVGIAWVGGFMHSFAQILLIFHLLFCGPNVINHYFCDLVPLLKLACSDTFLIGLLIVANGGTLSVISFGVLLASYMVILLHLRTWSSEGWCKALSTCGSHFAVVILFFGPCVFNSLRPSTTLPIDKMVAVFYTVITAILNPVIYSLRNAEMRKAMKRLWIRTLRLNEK
Method in brief: as §1

[4] = molecular target: T4, OR51A2 (Homo sapiens) (UniProt Q8NGJ7)
T4 sequence (whole entry): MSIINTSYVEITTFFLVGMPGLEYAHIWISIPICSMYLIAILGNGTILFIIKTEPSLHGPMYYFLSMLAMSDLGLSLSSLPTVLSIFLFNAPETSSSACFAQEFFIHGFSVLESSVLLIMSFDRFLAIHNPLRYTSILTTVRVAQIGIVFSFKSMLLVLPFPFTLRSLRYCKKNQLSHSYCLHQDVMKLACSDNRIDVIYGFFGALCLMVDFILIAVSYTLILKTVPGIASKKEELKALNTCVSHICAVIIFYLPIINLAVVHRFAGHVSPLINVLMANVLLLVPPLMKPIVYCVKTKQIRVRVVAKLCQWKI
Method in brief: as §1

[5] = molecular target: T5, OR51A4 (Homo sapiens) (UniProt Q8NGJ6)
T5 sequence (whole entry): T4 sequence (whole entry) with G59E, T94I, S97N, S167N, P227L, E235Q, G267R, M288T, K289N, W311R
Method in brief: as §1

[6] = molecular target: T6, OR51A7 (Homo sapiens) (UniProt Q8NH64)
T6 sequence (whole entry): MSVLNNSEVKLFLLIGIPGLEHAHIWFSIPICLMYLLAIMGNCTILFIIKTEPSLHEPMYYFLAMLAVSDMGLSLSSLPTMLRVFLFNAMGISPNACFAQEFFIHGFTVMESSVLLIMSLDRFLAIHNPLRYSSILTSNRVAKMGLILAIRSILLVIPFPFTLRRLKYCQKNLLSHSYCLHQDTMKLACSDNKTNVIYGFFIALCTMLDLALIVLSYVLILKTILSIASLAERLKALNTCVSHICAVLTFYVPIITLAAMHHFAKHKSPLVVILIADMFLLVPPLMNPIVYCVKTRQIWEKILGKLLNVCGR
Method in brief: as §1

[7] = molecular target: T7, OR51B2 (Homo sapiens) (UniProt Q9Y5P1)
T7 sequence (whole entry): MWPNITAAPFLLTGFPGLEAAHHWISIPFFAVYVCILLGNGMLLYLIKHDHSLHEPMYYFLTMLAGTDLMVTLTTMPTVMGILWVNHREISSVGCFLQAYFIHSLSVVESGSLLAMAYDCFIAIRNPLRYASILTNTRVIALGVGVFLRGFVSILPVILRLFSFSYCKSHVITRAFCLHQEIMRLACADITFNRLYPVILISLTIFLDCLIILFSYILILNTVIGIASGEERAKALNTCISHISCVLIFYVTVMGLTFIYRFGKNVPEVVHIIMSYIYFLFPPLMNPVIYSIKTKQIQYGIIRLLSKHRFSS
Method in brief: as §1

[8] = molecular target: T8, OR51B4 (Homo sapiens) (UniProt Q9Y5P0)
T8 sequence (whole entry): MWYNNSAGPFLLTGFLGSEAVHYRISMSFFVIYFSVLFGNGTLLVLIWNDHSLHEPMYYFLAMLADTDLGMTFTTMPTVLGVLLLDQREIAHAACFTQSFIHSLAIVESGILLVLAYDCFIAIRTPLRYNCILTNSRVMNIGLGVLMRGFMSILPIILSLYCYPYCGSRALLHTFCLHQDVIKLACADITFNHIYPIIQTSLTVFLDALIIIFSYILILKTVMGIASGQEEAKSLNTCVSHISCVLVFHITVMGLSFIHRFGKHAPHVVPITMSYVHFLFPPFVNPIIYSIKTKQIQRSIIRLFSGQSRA
Method in brief: as §1

[9] = molecular target: T9, OR51B5 (Homo sapiens) (UniProt Q9H339)
T9 sequence (whole entry): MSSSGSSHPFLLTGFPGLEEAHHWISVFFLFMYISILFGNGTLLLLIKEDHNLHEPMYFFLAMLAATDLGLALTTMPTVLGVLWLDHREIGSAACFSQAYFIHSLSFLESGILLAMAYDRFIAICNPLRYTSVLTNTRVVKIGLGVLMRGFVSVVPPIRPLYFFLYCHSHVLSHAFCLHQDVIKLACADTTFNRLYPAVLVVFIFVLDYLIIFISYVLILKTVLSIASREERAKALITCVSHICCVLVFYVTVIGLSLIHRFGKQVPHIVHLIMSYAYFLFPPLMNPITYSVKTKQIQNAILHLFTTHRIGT
Method in brief: as §1

[10] = molecular target: T10, OR51B6 (Homo sapiens) (UniProt Q9H340)
T10 sequence (whole entry): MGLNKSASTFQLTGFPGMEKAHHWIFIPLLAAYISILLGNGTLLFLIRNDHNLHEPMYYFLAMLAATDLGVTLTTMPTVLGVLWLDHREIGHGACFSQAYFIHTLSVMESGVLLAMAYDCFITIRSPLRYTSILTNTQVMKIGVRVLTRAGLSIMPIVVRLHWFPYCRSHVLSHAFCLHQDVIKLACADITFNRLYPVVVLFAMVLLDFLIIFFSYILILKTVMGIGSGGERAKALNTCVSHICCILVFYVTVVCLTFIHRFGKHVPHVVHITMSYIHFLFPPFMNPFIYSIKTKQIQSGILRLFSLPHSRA
Method in brief: as §1

[11] = molecular target: T11, OR51D1 (Homo sapiens) (UniProt Q8NGF3)
T11 sequence (whole entry): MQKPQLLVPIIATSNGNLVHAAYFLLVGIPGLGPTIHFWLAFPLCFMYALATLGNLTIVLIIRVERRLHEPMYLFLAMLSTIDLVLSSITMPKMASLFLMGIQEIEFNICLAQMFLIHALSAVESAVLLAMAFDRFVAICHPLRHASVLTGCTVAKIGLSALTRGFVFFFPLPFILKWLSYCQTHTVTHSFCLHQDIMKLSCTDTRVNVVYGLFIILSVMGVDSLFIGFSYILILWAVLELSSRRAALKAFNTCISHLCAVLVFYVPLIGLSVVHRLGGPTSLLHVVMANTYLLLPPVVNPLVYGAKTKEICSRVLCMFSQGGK
Method in brief: as §1

[12] = molecular target: T12, OR51E1 (Homo sapiens) (UniProt Q8TCB6)
T12 sequence (whole entry): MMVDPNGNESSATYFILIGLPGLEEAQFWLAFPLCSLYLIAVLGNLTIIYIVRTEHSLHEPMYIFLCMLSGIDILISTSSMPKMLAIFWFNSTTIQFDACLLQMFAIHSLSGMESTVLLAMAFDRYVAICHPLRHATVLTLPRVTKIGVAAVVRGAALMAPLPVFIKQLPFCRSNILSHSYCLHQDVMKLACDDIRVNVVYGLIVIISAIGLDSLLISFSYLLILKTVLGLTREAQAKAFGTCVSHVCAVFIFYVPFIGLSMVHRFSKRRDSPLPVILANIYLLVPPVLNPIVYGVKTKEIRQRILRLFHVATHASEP
Method in brief: as §1

[13] = molecular target: T13, OR51E2 (Homo sapiens) (UniProt Q9H255)
T13 sequence (whole entry): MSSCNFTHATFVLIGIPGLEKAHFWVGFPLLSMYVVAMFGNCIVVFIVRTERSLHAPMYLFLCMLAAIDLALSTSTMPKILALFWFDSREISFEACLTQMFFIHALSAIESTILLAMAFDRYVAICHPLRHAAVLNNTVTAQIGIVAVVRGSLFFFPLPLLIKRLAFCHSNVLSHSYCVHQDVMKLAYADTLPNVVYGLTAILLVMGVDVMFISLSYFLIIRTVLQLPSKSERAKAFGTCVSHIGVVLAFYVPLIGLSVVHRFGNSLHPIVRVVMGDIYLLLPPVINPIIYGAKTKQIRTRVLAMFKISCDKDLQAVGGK
Method in brief: as §1

[14] = molecular target: T14, OR51F2 (Homo sapiens) (UniProt Q8NH61)
T14 sequence (whole entry): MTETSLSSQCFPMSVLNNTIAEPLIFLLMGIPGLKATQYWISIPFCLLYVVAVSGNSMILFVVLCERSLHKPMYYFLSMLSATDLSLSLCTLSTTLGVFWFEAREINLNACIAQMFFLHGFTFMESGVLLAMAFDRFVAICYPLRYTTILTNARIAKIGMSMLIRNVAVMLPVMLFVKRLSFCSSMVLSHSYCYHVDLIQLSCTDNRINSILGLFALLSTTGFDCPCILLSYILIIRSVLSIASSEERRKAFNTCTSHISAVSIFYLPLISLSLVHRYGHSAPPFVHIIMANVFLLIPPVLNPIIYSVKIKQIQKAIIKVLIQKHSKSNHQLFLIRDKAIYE
Method in brief: as §1

[15] = molecular target: T15, OR51G1 (Homo sapiens) (UniProt Q8NGK1)
T15 sequence (whole entry): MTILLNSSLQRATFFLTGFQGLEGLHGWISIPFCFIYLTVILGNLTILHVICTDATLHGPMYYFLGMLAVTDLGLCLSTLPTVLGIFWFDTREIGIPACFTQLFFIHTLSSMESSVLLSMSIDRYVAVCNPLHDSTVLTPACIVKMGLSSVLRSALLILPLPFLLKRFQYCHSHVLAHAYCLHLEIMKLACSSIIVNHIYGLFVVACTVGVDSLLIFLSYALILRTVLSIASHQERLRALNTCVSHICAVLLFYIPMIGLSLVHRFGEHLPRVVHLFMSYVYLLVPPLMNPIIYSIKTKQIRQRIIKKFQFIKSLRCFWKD
Method in brief: as §1

[16] = molecular target: T16, OR51G2 (Homo sapiens) (UniProt Q8NGK0)
T16 sequence (whole entry): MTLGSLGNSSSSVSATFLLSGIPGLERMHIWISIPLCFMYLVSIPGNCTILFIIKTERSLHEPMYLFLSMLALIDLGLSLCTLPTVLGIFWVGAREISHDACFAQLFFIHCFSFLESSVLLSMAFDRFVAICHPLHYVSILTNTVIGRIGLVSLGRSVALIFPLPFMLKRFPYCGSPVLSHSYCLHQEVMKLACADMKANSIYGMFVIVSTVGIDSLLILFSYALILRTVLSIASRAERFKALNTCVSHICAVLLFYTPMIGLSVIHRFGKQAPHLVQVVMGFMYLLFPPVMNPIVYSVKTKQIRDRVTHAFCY
Method in brief: as §1

[17] = molecular target: T17, OR51I1 (Homo sapiens) (UniProt Q9H343)
T17 sequence (whole entry): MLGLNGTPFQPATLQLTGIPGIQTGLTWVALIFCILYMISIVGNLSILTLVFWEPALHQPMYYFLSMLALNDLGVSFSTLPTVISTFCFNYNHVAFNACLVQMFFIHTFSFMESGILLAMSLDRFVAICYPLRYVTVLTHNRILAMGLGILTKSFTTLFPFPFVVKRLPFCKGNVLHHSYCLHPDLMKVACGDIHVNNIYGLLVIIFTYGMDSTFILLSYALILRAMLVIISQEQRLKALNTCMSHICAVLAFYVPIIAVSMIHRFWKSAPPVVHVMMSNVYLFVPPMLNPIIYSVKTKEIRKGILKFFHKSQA
Method in brief: as §1

Measured: odorant receptor agonist call;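 note: active if original authors judged signal statistically different from baseline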

CC1=NC(C)C(C)S1 (configuration not stated)
inactive: all assays above
